Measured values published in ChEMBL document CHEMBL4396904, “Design, Synthesis, and Anti-HBV Activity of New Bis(l-amino acid) Ester Tenofovir Prodrugs” (ACS Med Chem Lett, 2019).
Activity calls are given as the source filed them. The calls are words filed in the database; no cut-off is given here.

Key:
[1] = Cytotoxicity against human HepG2.2.15 cells infected with HBV; assay type: cell-based, HepG2 2.2.15
In short: (§1)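 HepG 2.2.15 cells; IC50 is the concentration giving 50% inhibition of cytoplasmic HBV-DNA synthesis; CC50 comes from a CPE (cytopathic effect) cytotoxicity assay in the same cells. Both were derived by the Reed & Muench method, and each experiment was run at least twice separately. SI = CC50/IC50.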

Hepatitis B virus [2] = test: Antiviral activity against HBV infected in human HepG2.2.15 cells assessed as reduction in cytoplasmic DNA synthesis by reed and munch method; assay type: functional, organism-based; in short: as §1
[3] = Selectivity index, ratio of CC50 for human HepG2.2.15 cells to IC50 for HBV infected in human HepG2.2.15 cells; assay type: toxicity, cell-based; conditions: read-out: Ratio CC50/IC50; in short: as §1
Hepatitis B virus [4] = test: Antiviral activity against HBV infected in pekin duck assessed as reduction in serum viral DNA level administered via oral gavage twice daily for 14 days and measured on day 14 post treatment and on day 3 after treatment cessation by qRT-PCR analysis; assay type: functional, organism-based
In short: (§2)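 DHBV-infected ducks, six per group, were gavaged twice daily at 0.1, 0.2 or […] or with vehicle (0.5% CMC-Na or water); 3TC was given orally once daily. Blood was collected at day 0 (pretreatment), day 7, day 14 and 3 days after cessation. Serum DHBV DNA was extracted and quantified by real-time PCR. Body weight was monitored during treatment. Comparison was against vehicle.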

[5] = Toxicity against Pekin duck infected with HBV assessed as change in body weight at 0.1 to 0.4 mmol/kg, po twice daily for 14 days administered via gavage and measured every day during compound dosing; assay type: organism-based; conditions: anas platyrhynchos, in vivo, 336 h; in short: as §2
HBV genotype D [6] = test: Antiviral activity against HBV genotype D hydrodynamically infected as pHBV1.3 mer plasmid carrying viral genome in C57BL/6 mouse assessed as log10 reduction in serum viral DNA level at 0.10 to 0.50 mmol/kg/day, po via gavage administered as twice daily dosage and measured on day 4 post treatment by qRT-PCR analysis; assay type: functional, hepatitis B virus genotype D
In short: (§3)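 C57BL/6 mice were hydrodynamically injected with HBV 1.3mer plasmid. From one day later (day 0), they were gavaged twice daily at […] or with vehicle; ETV was given orally once daily; n = 5-6 per group. Blood was taken at days 0, 2, 4 and 6, and serum HBV DNA was measured by real-time PCR. Body weight was recorded over 6 days of treatment. Significance was set against vehicle.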

Hepatitis B virus [7] = test: Potency index, ratio of Lamivudine IC50 to compound IC50 for antiviral activity against HBV infected in human HepG2.2.15 cells; assay type: functional
Hepatitis B virus [8] = test: Potency index, ratio of TFV IC50 to compound IC50 for antiviral activity against HBV infected in human HepG2.2.15 cells; assay type: functional
Rattus norvegicus [9] = test: Ratio of compound oral bioavailability in Sprague-Dawley rat at 45.5 mg/kg administered as single dose to TFV oral bioavailability in Sprague-Dawley rat at 20 mg/kg administered as single dose by HPLC analysis; assay type: ADME, organism-based; conditions: in vivo
In short: (§4)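 SD rats received a single oral dose at equimolar […] (TFV 20 mg/kg); intravenous TFV was given at 5 mg/kg. PK parameters were derived from plasma TFV, including oral bioavailability F; n = 3 per group.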

Rattus norvegicus [10] = test: Ratio of compound oral bioavailability in Sprague-Dawley rat at 45.5 mg/kg administered as single dose to TDF oral bioavailability in Sprague-Dawley rat at 44.3 mg/kg administered as single dose by HPLC analysis; assay type: ADME, organism-based; conditions: in vivo; in short: as §4
HBV genotype D [11] = test: Antiviral activity against HBV genotype D hydrodynamically infected as pHBV1.3 mer plasmid carrying viral genome in C57BL/6 mouse assessed as reduction in serum viral DNA level administered via oral gavage twice daily and measured upto 6 days post treatment by qRT-PCR analysis; assay type: functional, organism-based; conditions: hepatitis B virus genotype D; in short: as §3
Hepatitis B virus [12] = test: Antiviral activity against HBV infected in pekin duck assessed as reduction in serum viral DNA level at 0.4 mmol/kg, po once daily for 14 days and measured on days 7, 14 post treatment and on day 3 after treatment cessation by qRT-PCR analysis; assay type: functional, organism-based
[13] = Toxicity against Pekin duck infected with HBV assessed as change in body weight at 0.2 to 0.4 mmol/kg, […] for 14 days and measured every day during compound dosing; assay type: organism-based; conditions: anas platyrhynchos, in vivo, po, 336 h
In short: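 DHBV-infected ducks, six per group, were gavaged twice daily at 0.1, 0.2 or […], with vehicle groups of 0.5% CMC-Na or water; 3TC was given orally once daily. Serum DHBV DNA was measured by real-time PCR on days 0, 7 and 14 and 3 days after dosing stopped, and body weight was monitored. Data are mean ± SD.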

[14] = Clearance in Sprague-Dawley rat at 5 mg/kg, iv; assay type: ADME, organism-based; conditions: in vivo
In short: (§5)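 Male/female unspecified SD rats, n = 3 per group, received a single dose of TFV at 20 mg/kg by mouth or 5 mg/kg intravenously. Prodrugs were given orally at an equimolar […]. PK parameters were calculated for the released TFV and reported as means.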

[15] = Half-life in Sprague-Dawley rat at 5 mg/kg, iv; assay type: ADME, organism-based; conditions: in vivo; in short: as §5
[16] = AUC(0 to infinity) in Sprague-Dawley rat at 5 mg/kg, iv; assay type: ADME, organism-based; parameters: dose 5 mg/kg, route intravenous, time infinity; conditions: in vivo; in short: as §5
[17] = Half-life in Sprague-Dawley rat at 20 mg/kg, po administered as single dose and measured after 0.25 to 24 hrs by HPLC analysis; assay type: ADME, organism-based; conditions: in vivo; in short: as §5
[18] = Tmax in Sprague-Dawley rat at 20 mg/kg, po administered as single dose and measured after 0.25 to 24 hrs by HPLC analysis; assay type: ADME, organism-based; conditions: in vivo; in short: as §5
[19] = Cmax in Sprague-Dawley rat at 20 mg/kg, po administered as single dose and measured after 0.25 to 24 hrs by HPLC analysis; assay type: ADME, organism-based; parameters: dose 20 mg/kg, route oral; conditions: in vivo; in short: as §5
[20] = AUC(0 to infinity) in Sprague-Dawley rat at 20 mg/kg, po administered as single dose and measured after 0.25 to 24 hrs by HPLC analysis; assay type: ADME, organism-based; parameters: dose 20 mg/kg, time infinity, route oral; conditions: in vivo; in short: as §5
[21] = Oral bioavailability in Sprague-Dawley rat at 20 mg/kg administered as single dose and measured after 0.25 to 24 hrs by HPLC analysis; assay type: ADME, organism-based; conditions: in vivo; in short: as §5
[22] = Toxicity against C57BL/6 mouse hydrodynamically infected with pHBV1.3 mer plasmid carrying HBV genotype D assessed as change in body weight at 0.1 to 1 mg/kg, po once daily and measured upto 6 days post treatment; assay type: organism-based; conditions: in vivo, 144 h
HBV genotype D [23] = test: Antiviral activity against HBV genotype D hydrodynamically infected as pHBV1.3 mer plasmid carrying viral genome in C57BL/6 mouse assessed as reduction in serum viral DNA level at 0.1 to 1 mg/kg, po once daily and measured upto 6 days post treatment by qRT-PCR analysis; assay type: functional, organism-based; conditions: hepatitis B virus genotype D
In short: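 C57BL/6 mice received the HBV 1.3mer plasmid by hydrodynamic tail-vein injection. From one day later they were dosed by oral gavage twice daily at […], with vehicle groups of 20% Kolliphor HS 15 or water; ETV was given once daily. There were 5-6 mice per group. Serum HBV DNA was measured by real-time PCR on days 0, 2, 4 and 6, and body weight was tracked over the 6 days.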

SMILES	CC50 [1]	IC50 (Hepatitis B virus [2])	selectivity ratio [3]	further results
CC(C)OC(=O)OCOP(=O)(CO[C@H](C)Cn1cnc2c(N)ncnc21)OCOC(=O)OC(C)C.O=C(O)/C=C/C(=O)O [TENOFOVIR DISOPROXIL FUMARATE]	20.7 µM	0.85 µM	24	inhibition (Hepatitis B virus [4]): Dose-dependent effect; Activity [5]: Non-Toxic; log(activity) (HBV genotype D [6]): 1.7
CC[C@H](C)[C@H](N)C(=O)OCCOP(=O)(CO[C@H](C)Cn1cnc2c(N)ncnc21)OCCOC(=O)[C@@H](N)[C@@H](C)CC	294 µM	12.2 µM	24	–
CC(C)[C@H](N)C(=O)OCCCOP(=O)(CO[C@H](C)Cn1cnc2c(N)ncnc21)OCCCOC(=O)[C@@H](N)C(C)C	51.9 µM	> 3.24 µM	–	–
CC(C)[C@H](N)C(=O)OCOP(=O)(CO[C@H](C)Cn1cnc2c(N)ncnc21)OCOC(=O)[C@@H](N)C(C)C.Cl	57.3 µM	0.71 µM	80	Ratio IC50 (Hepatitis B virus [7]): 3; Ratio IC50 (Hepatitis B virus [8]): 22; Ratio (Rattus norvegicus [9]): 7; Ratio (Rattus norvegicus [10]): 3; inhibition (Hepatitis B virus [4]): Dose-dependent effect; Activity [5]: Non-Toxic; inhibition (HBV genotype D [11]): Dose-dependent effect; log(activity) (HBV genotype D [6]): 1.1
CC(C)C[C@H](N)C(=O)OCCCOP(=O)(CO[C@H](C)Cn1cnc2c(N)ncnc21)OCCCOC(=O)[C@@H](N)CC(C)C	218 µM	4.22 µM	47	–
Nc1ccn([C@@H]2CS[C@H](CO)O2)c(=O)n1 [LAMIVUDINE]	> 218 µM	2.22 µM	> 98	inhibition (Hepatitis B virus [12]): Active; Activity [13]: Non-Toxic
C[C@H](Cn1cnc2c(N)ncnc21)OCP(=O)(O)O [TENOFOVIR ANHYDROUS]	435 µM	16 µM	27	clearance [14]: 5.35 mL/min/kg; half-life [15]: 10.2 h; AUC(0-inf) [16]: 15800 ng·h/mL; half-life [17]: 3.56 h; Tmax [18]: 0.833 h; Cmax [19]: 207 ng/mL; AUC(0-inf) [20]: 888 ng·h/mL; bioavailability [21]: 1.41%
CC(C)[C@H](N)C(=O)OCCOP(=O)(CO[C@H](C)Cn1cnc2c(N)ncnc21)OCCOC(=O)[C@@H](N)C(C)C	218 µM	2.6 µM	84	–
C[C@H](Cn1cnc2c(N)ncnc21)OCP(=O)(OCCOC(=O)[C@@H](N)Cc1ccccc1)OCCOC(=O)[C@@H](N)Cc1ccccc1	315 µM	2.93 µM	97	–
CC(C)C[C@H](N)C(=O)OCCOP(=O)(CO[C@H](C)Cn1cnc2c(N)ncnc21)OCCOC(=O)[C@@H](N)CC(C)C	218 µM	> 13 µM	–	–
C=C1[C@H](CO)[C@@H](O)C[C@@H]1n1cnc2c(=O)[nH]c(N)nc21.O [ENTECAVIR]	–	–	–	Activity [22]: Non-Toxic; inhibition (HBV genotype D [23]): Active
CC[C@H](C)[C@H](N)C(=O)OCCCOP(=O)(CO[C@H](C)Cn1cnc2c(N)ncnc21)OCCCOC(=O)[C@@H](N)[C@@H](C)CC	315 µM	> 49.6 µM	–	–
